Read-outs that look alike come from different tables or passages of the source.
Experiments:
CYP3A4 [1] = test system: CYP3A4
[2] = for DN AUC0–last / CL/F: SAD, fasted, n = 6, mean
clinical [3] = conditions: human, in vivo, 600 mg, fasted period, n = 8, mean
IL‐1β [4] = experiment: Ex vivo LPS/ATP stimulation of whole blood from participants: IL‐1β production; assay type: cell-based, human; conditions: for maximum mean inhibition of IL‐1β production: relative to baseline
Method in brief: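 Whole blood from participants was drawn predose and at postdose timepoints. MAD dosing was oral 300 or 900 mg b.i.d. on days 1–6 plus one morning dose on day 7, fasted. Blood was stimulated ex vivo with an LPS plus ATP cocktail. Secreted IL-1β was the mean of two technical replicates. Inhibition = [1−(postdose/predose stimulated level)]×100%. IC90 came from a sigmoid Emax fit against time-matched plasma drug levels (HPLC-MS/MS).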

IL‐18 = experiment: Ex vivo LPS/ATP stimulation of whole blood from participants: IL‐18 production; assay type: cell-based, human
[5] = 600 mg, high‐fat vs fasted
CYP3A4 [6] = experiment: In vitro CYP3A4 induction assays and preliminary PBPK modeling; assay type: in vitro ADME; conditions: unpublished data
clinical [7] = conditions: human, in vivo, po
[8] = cynomolgus monkey, 4‐week study; cited from earlier work
[9] = for C min: steady‐state (day 7), n = 6, mean
clinical [10] = conditions: human, in vivo, n = 6, mean; for AUC: AUC0–tau; for Cmax: C max
Urinary PK = assay type: in vivo, human; conditions: multiple b.i.d. dosing (MAD)
human whole blood = conditions: cited from earlier work
[11] = cited from earlier work
[12] = Safety: adverse events and laboratory findings in healthy volunteers; assay type: in vivo, human
Method in brief: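 Healthy volunteers receiving at least one dose of study drug formed the safety population. End points were incidence and severity of AEs, and baseline changes in vital signs, clinical laboratory tests and 12-lead ECG. DDI stage: one cohort of nine, test compound given fasted with co-administered midazolam. Other stages: single oral 150–1800 mg; 300 or 900 mg b.i.d.; 600 mg fasted then after high-fat meal.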

CYP3A4 [13] = experiment: clinical; conditions: human, in vivo
[14] = Plasma PK of metabolite indacenyl amine after GDC‐2394; assay type: in vivo, human
IL‐1β [15] = conditions: patients with atherosclerosis and residual inflammation ref 8; cited from earlier work
[16] = 1‐hydroxymidazolam, day 10 vs day 1
[17] = midazolam 5 mg alone (reference, day 1), analyte 1‐hydroxymidazolam, n 9
[18] = single 150‐mg, 450‐mg and 900‐mg doses
[19] = single doses of 600 mg, both fasted and high‐fat periods
[20] = 300 mg, MAD 300 mg b.i.d., first dose (day 1)
[21] = 300 mg, MAD 300 mg b.i.d., steady‐state (day 7)
[22] = 900 mg, MAD 900 mg b.i.d., first dose (day 1)
[23] = 900 mg, MAD 900 mg b.i.d., steady‐state (day 7)

Q: For `OCc1ncc2n1-c1ccc(Cl)cc1C(c1ccccc1F)=NC2` [1‐hydroxymidazolam], which “AUC0–inf GMR” value (CYP3A4 [1]; [16]) is on record?
A: 90%

Q: What about the “AUC0–last GMR” value (CYP3A4 [1]; [16]) of the same molecule?
A: 88%

Q: And the “Cmax GMR” value (CYP3A4 [1]; [16])?
A: 92%

Q: What about the “AUC0–inf, geometric LS mean” value (CYP3A4 [1]; [17]) of the same molecule?
A: 0.0203 µg·h/mL

Q: And the “AUC0–last, geometric LS mean” value (CYP3A4 [1]; [17])?
A: 0.0188 µg·h/mL

Q: What about the “C max, geometric LS mean” value (CYP3A4 [1]; [17]) of the same molecule?
A: 9.25 ng/mL

Q: Which results are given for `CN[C@@H]1COc2c(S(=O)(=O)NC(=O)Nc3c4c(cc5c3CCC5)CCC4)cnn2C1` [GDC‐2394, (S)‐N‐((1,2,3,5,6,7‐hexahydro‐s‐indacen‐4‐yl)carbamoyl)‐6‐(methylamino)‐6,7‐dihydro‐5H‐pyrazolo[5,1‐b][1,3]oxazine‐3‐sulfonamide]?
A: observed AUC relative to the preclinical prediction ([2]; 150‐mg starting dose): approximately three‐fold; DN AUC0–last ([2]; single oral 150 mg): 356 ng·h/mL/mg; CL/F ([2]; single oral 450 mg): 3390 mL/h; DN AUC0–last ([2]; single oral 450 mg): 307 ng·h/mL/mg; CL/F ([2]; single oral 900 mg): 3040 mL/h; DN AUC0–last ([2]; single oral 900 mg): 352 ng·h/mL/mg; CL/F ([2]; single oral 1800 mg): 2590 mL/h; DN AUC0–last ([2]; single oral 1800 mg): 410 ng·h/mL/mg; increases in systemic exposure with dose (dose‐normalized Cmax and AUC0–last) ([2]; single oral doses 150–1800 mg): approximately dose proportional; apparent clearance, range of mean values ([2]; single oral doses across 150–1800 mg): 2590 to 3390 mL/h; Cmax (clinical [3]; C max, FE 600 mg single dose): 28000 ng/mL; half-life (clinical [3]; T 1/2, FE 600 mg single dose): 5.3 h; mean inhibition of IL‐1β production sustained over the 7‐day dosing period (IL‐1β [4]; 300 mg b.i.d.): greater than 95%; mean inhibition of IL‐1β production sustained over the 7‐day dosing period (IL‐1β [4]; 900 mg b.i.d.): greater than 99%; IC90 (IL‐1β [4]; Homo sapiens, read-out: estimated plasma IC90 for IL‐1β inhibition): ~2500 nM; maximum mean inhibition of IL‐1β production (IL‐1β [4]; single 150‐mg dose): greater than 97%; time for which maximum mean IL‐1β inhibition was sustained (IL‐1β [4]; [18]): ~ 8 h; maximum mean inhibition of IL‐1β production (IL‐1β [4]; single 450‐mg dose): greater than 97%; maximum mean inhibition of IL‐1β production (IL‐1β [4]; single 900‐mg dose): greater than 99%; mean inhibition of IL‐1β production (IL‐1β [4]; single dose of 1800 mg): greater than or equal to 99%; time for which mean IL‐1β inhibition was sustained (IL‐1β [4]; single dose of 1800 mg): ~ 24 h; mean inhibition of IL‐1β production (IL‐1β [4]; [19]): greater than 99%; time for which mean IL‐1β inhibition was sustained (IL‐1β [4]; [19]): 8 h; mean inhibition of IL‐18 production across most of the 7‐day dosing period (IL‐18; 900‐mg b.i.d.): greater than 99%; IC90 (IL‐18; Homo sapiens, read-out: estimated plasma IC90 for IL‐18 inhibition): ~2500 nM; inhibition of IL‐18 production (in words) (IL‐18; all SAD cohorts): Near‐complete or complete inhibition; time for which IL‐18 inhibition was sustained (IL‐18; [18]): ~ 8 h; time for which IL‐18 inhibition was sustained (IL‐18; single 1800‐mg dose): ~ 24 h; decrease of AUC0–inf with a high‐fat meal [5]: 14%; decrease of AUC0–last with a high‐fat meal [5]: 14%; decrease of Cmax with a high‐fat meal [5]: ~ 16%; CYP3A4 induction potential (CYP3A4 [6]): mild‐to‐moderate; half-life (clinical [7]): 4.1 to 8.6 h; AUC(0-t) (clinical [7]; 150 mg): 53.5 µg·h/mL; Cmax (clinical [7]; 150 mg): 8110 ng/mL; Tmax (clinical [7]; 150 mg): 2.1 h; Vd/F (clinical [7]; 150 mg): 16.7 L; half-life (clinical [7]; 150 mg): 4.1 h; AUC(0-inf) (clinical [7]; 450 mg): 138 µg·h/mL; AUC(0-t) (clinical [7]; 450 mg): 138 µg·h/mL; Cmax (clinical [7]; 450 mg): 22900 ng/mL; Tmax (clinical [7]; 450 mg): 2 h; Vd/F (clinical [7]; 450 mg): 30.2 L; half-life (clinical [7]; 450 mg): 5.8 h; AUC(0-inf) (clinical [7]; 900 mg): 317 µg·h/mL; AUC(0-t) (clinical [7]; 900 mg): 317 µg·h/mL; Cmax (clinical [7]; 900 mg): 50400 ng/mL; Tmax (clinical [7]; 900 mg): 2 h; Vd/F (clinical [7]; 900 mg): 34.9 L; half-life (clinical [7]; 900 mg): 6.8 h; AUC(0-inf) (clinical [7]; 1800 mg): 739 µg·h/mL; AUC(0-t) (clinical [7]; 1800 mg): 738 µg·h/mL; Cmax (clinical [7]; 1800 mg): 101000 ng/mL; Tmax (clinical [7]; 1800 mg): 4 h; Vd/F (clinical [7]; 1800 mg): 32.1 L; half-life (clinical [7]; 1800 mg): 8.6 h; no‐observed‐adverse‐effect level (NOAEL) [8]: 600 mg/kg/day; C min ([9]; MAD 300 mg b.i.d.): 1820 ng/mL; C min ([9]; MAD 900 mg b.i.d.): 9080 ng/mL; interindividual variability of PK parameters, %CVs ([9]; MAD stage): less than 50%; likely achievement of steady‐state ([9]; MAD, both cohorts, from trough concentrations): ≤ 2 days; accumulation ratios for Cmax and AUC0–tau ([9]; both MAD cohorts (300 and 900 mg b.i.d.), steady‐state vs day 1): ~ 1; AUC (clinical [10]; [20]): 82 µg·h/mL; AUC (clinical [10]; [21]): 92.2 µg·h/mL; Cmax (clinical [10]; [20]): 15300 ng/mL; Cmax (clinical [10]; [21]): 16400 ng/mL; AUC (clinical [10]; [22]): 301 µg·h/mL; AUC (clinical [10]; [23]): 327 µg·h/mL; Cmax (clinical [10]; [22]): 52700 ng/mL; Cmax (clinical [10]; [23]): 51000 ng/mL; mean fraction of drug excreted in urine 0 to 12 h postdose on day 7, range (Urinary PK): 12.3% to 14.8; in vitro human whole blood IC90 (human whole blood): 0.639 µg/mL; IC90 (human whole blood; read-out: in vitro human whole blood IC90): 1480 nM; blood:plasma ratio [11]: 0.6; CYP3A4 induction potential / impact on systemic exposure of midazolam and 1‐hydroxymidazolam (CYP3A4 [1]; human, in vivo): minimal CYP3A4 induction potential; CYP3A4 induction potential / impact on systemic exposure of midazolam and 1‐hydroxymidazolam (CYP3A4 [1]; in vivo): did not have an apparent impact; participants with events consistent with hepatic injury ([12]; DDI stage, after completion of GDC‐2394 dosing): Three; time to recovery from severe DILI ([12]; DDI stage, both participants): ≤ 3 months; total number of events considered related to study treatment ([12]; DDI stage, n = 9): 14; peak elevation of ALT ([12]; MAD 900 mg b.i.d., one subject, day 14): 1.67 × the upper limit of normal [ULN]; Subjects with at least one AE leading to dose modification/interruption ([12]; MAD, all GDC‐2394 (n = 12)): 0; Subjects with at least one AE leading to withdrawal from treatment ([12]; MAD, all GDC‐2394 (n = 12)): 0; Subjects with at least one AE with fatal outcome ([12]; MAD, all GDC‐2394 (n = 12)): 0; Subjects with at least one grade 3–5 AE (at greatest intensity) ([12]; MAD, all GDC‐2394 (n = 12)): 0; Subjects with at least one related AE ([12]; MAD, all GDC‐2394 (n = 12)): 4 (33.3%); Subjects with at least one related serious AE ([12]; MAD, all GDC‐2394 (n = 12)): 0; Subjects with at least one serious AE ([12]; MAD, all GDC‐2394 (n = 12)): 0; Total number of AEs ([12]; MAD, all GDC‐2394 (n = 12)): 18; Total number of deaths ([12]; MAD, all GDC‐2394 (n = 12)): 0; Total number of subjects with at least one AE ([12]; MAD, all GDC‐2394 (n = 12)): 8 (66.7%); Total number of subjects withdrawn from study due to an AE ([12]; MAD, all GDC‐2394 (n = 12)): 0; Subjects with at least one AE leading to dose modification/interruption ([12]; SAD, all GDC‐2394 (n = 24)): 0; Subjects with at least one AE leading to withdrawal from treatment ([12]; SAD, all GDC‐2394 (n = 24)): 0; Subjects with at least one AE with fatal outcome ([12]; SAD, all GDC‐2394 (n = 24)): 0; Subjects with at least one grade 3–5 AE (at greatest intensity) ([12]; SAD, all GDC‐2394 (n = 24)): 0; Subjects with at least one related AE ([12]; SAD, all GDC‐2394 (n = 24)): 6 (25.0%); Subjects with at least one related serious AE ([12]; SAD, all GDC‐2394 (n = 24)): 0; Subjects with at least one serious AE ([12]; SAD, all GDC‐2394 (n = 24)): 0; Total number of AEs ([12]; SAD, all GDC‐2394 (n = 24)): 22; Total number of deaths ([12]; SAD, all GDC‐2394 (n = 24)): 0; Total number of subjects with at least one AE ([12]; SAD, all GDC‐2394 (n = 24)): 14 (58.3%); Total number of subjects withdrawn from study due to an AE ([12]; SAD, all GDC‐2394 (n = 24)): 0

Q: What does the source list for `Cc1ncc2n1-c1ccc(Cl)cc1C(c1ccccc1F)=NC2` [Midazolam, midazolam, reference compound]?
A: AUC(0-inf) (CYP3A4 [13]): 0.056 µg·h/mL; AUC(0-t) (CYP3A4 [13]): 0.0538 µg·h/mL; Cmax (CYP3A4 [13]): 25.6 ng/mL; AUC(0-inf) (CYP3A4 [13]; 5 mg): 0.0578 µg·h/mL; AUC(0-t) (CYP3A4 [13]; 5 mg): 0.0534 µg·h/mL; Cmax (CYP3A4 [13]; 5 mg): 22.9 ng/mL; AUC0–inf GMR (CYP3A4 [1]; human, in vivo): 97%; AUC0–inf GMR (test/reference), estimate (CYP3A4 [1]; human, in vivo): 0.97; AUC0–last GMR (CYP3A4 [1]; human, in vivo): 101%; AUC0–last GMR (test/reference), estimate (CYP3A4 [1]; human, in vivo): 1.01; C max GMR (test/reference), estimate (CYP3A4 [1]; human, in vivo): 1.12; Cmax GMR (CYP3A4 [1]; human, in vivo): 112%

Q: With `Nc1c2c(cc3c1CCC3)CCC2` [indacenyl amine, 1,2,3,5,6,7‐hexahydro‐s‐indacen‐4‐amine] as the molecule, how does the “day 7 predose indacenyl amine concentration, range” value ([14]; MAD 900‐mg b.i.d. cohort) read?
A: 65.8 to 158 ng/mL

Q: And the half-life ([14]; human, plasma, oral)?
A: 36 to 49 h

Q: With canakinumab: an anti‐IL‐1β antibody as the molecule, how does the “frequency of cardiovascular events” value (IL‐1β [15]) read?
A: significantly reduced

Reference: publication PMC10499406 (Clinical and Translational Science, 2023)
